Screening results as filed in PubChem BioAssay.
An excerpt weighted towards active compounds, which were near 12% of everything screened.
CHOP inh = CHOP inhibition in unfolded protein response | CHO-K1 CHOP-promoter luciferase, tunicamycin-induced, 15-18 h | inhibition, % at 10 µM | 220,000 tested, 3.8% active | AID 2732;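 active = compounds that reduced the stress-induced luciferase reporter signal by more than about 70% of percent inhibition, limit read from the data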;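 also: 0% = tunicamycin plus vehicle and 100% = wells without tunicamycin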
Rad51 HR inh = blocks human Rad51 in homologous recombination | Q06609 | hRad51 DNA strand exchange, fluorescence dequenching | inhibition, % at 10 µM | 200,000 tested, 0.085% active | AID 1385;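 active = inhibition above 40% at the single screening dose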;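 also: 0% = DMSO control wells and 100% = blanks with heterologous ssDNA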
Target sequence (Q06609 whole entry, looked up): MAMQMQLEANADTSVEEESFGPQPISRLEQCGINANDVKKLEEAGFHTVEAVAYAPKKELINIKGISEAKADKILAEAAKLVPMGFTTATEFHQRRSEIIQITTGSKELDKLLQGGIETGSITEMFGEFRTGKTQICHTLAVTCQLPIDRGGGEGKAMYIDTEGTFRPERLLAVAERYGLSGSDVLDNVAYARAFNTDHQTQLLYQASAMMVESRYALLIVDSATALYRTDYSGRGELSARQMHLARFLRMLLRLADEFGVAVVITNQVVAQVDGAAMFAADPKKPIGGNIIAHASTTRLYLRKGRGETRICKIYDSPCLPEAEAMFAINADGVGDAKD
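Material: Human Rad51 nucleoprotein filaments preassembled on unlabelled ssDNA | Also added: Labelled 47-mer dsDNA for strand exchange | Dosing: Single dose, 10 µM final compound | Schedule: 30-min compound preincubation and 15-min exchange, both room temperature | Technique: Fluorescence dequenching at 485/520 nm | Measure: Percent inhibition relative to plate controls and blanks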
Wee1 degr inh = blocks degradation of human Wee1 kinase; AID 1321; reporter increase, % at 5 µM; HeLa Luc-Wee1K328M stability, luciferase luminescence; 100% = proteasome inhibitor MG132 effect; 220,000 tested, 1.2% active; P30291;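 active = activation above the mean of all tested compounds plus 3 SD, set per screening run, cut at about 8.8% in these data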;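 also: cells exposed to compound for 20 h before luminescence read; 0% = DMSO alone and 100% = MG132 at 30 µM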
L major viab = inhibitors of Leishmania major promastigote growth; Leishmania major promastigotes, resazurin fluorescence viability; 200,000 tested, 9% active; inhibition, % at 10 µM;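 also: promastigotes grown with compound for 44 hours at 28 °C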
PKD1 kinase inh = PKD1 (human) kinase inhibition; Q15139; PKD1 kinase fluorescence polarization assay; inhibition, % (test concentration not listed); 200,000 tested, 0.056% active; AID 797
Arbovirus inh = antivirals against arbovirus infection | inhibition, % at 10 µM | 200,000 tested, 0.37% active | AID 1251 | arbovirus infection cell-based antiviral screen; in the data active = inhibition above about 30%
Active calls of the source: *; nt = not tested or not shown. Rule as the data show it, unless noted: active = inhibition above about 50%; inactive = the rest.

SMILES	CHOP inh	Rad51 HR inh	Wee1 degr inh	L major viab	PKD1 kinase inh	Arbovirus inh
COc1ccc(/C=C/C(=O)c2ccccc2O)cc1CN1CCOCC1	-35.9	-2.6	1.9	23.9	2.8	3.5
CCOC(=S)NC(=O)c1sc2ccccc2c1Cl	-30.2	-2.6	0.1	16.1	-0.1	-5.8
CSc1nc(N2CCN(c3ccccc3Cl)CC2)c2ccccc2n1	7.2	nt	2.5	23.4	7.0	6.4
CS(=O)(=O)c1sc(C#N)c2c1C(=O)CC(c1ccccc1)C2 (configuration not stated)	107.0*	-7.2	0.9	nt	nt	nt
Cc1nc2ccccc2n1S(=O)(=O)c1ccc(Br)cc1	29.3	-23.0	4.3	69.8*	0.3	4.4
CCOC(=O)c1cc2c(=O)n3ccccc3nc2n(C(C)C)c1=NC(=O)c1ccncc1	5.3	6.6	-1.7	52.4*	-9.3	2.6
CC(C)CCNC(=O)NC(=O)CSc1ncccn1	-3.0	0.4	0.8	-5.8	3.0	9.7
Cc1cccc(/C=C\c2nc3ccccc3c(=O)[nH]2)c1	100.9*	nt	0.1	6.2	0.1	-10.7
CC(=O)O[C@H]1C(=O)[C@@]2(C)C([C@H](OC(=O)c3ccccc3)[C@]3(O)C[C@H](OC(=O)[C@H](O)[C@@H](NC(=O)c4ccccc4)c4ccccc4)C(C)=C1C3(C)C)[C@]1(OC(C)=O)CO[C@@H]1C[C@@H]2O (some centres not stated)	88.2*	nt	nt	nt	nt	nt
CCOC(=O)Cn1cc(/C=N/N2C(=O)C3C4C=CC(C4)C3C2=O)c2ccccc21 (configuration not stated)	2.1	2.2	-0.6	1.4	-5.4	4.9
O=C(COC(=O)c1cc(-c2ccccn2)nc2ccccc12)Nc1ncc(C(F)(F)F)cc1Cl	-15.2	5.6	-1.9	nt	nt	nt
Cc1cccc(NC2=NCC(=O)N2Cc2ccccc2)c1	57.1	2.6	-1.5	10.5	-13.0	21.1
Fc1ccc(Nc2c(-c3ccco3)nc3ccccn23)cc1	-2.5	4.0	-1.1	66.5*	-2.2	18.5
O=C(CSc1nnc(-c2ccccc2)n1-c1ccccc1)c1cccs1	0.9	nt	0.0	-2.7	-11.1	-0.7
CCOC(=O)c1cc2nc(Nc3ccc(OC)cc3)sc2s1	70.2*	-10.7	1.0	-2.6	6.5	-8.3
CCCc1cc(=O)[nH]c(SCC(=O)NC)n1	12.9	6.7	1.6	-10.5	-7.0	71.9*
CC1CC(C)CN(CCCCOc2ccc([N+](=O)[O-])cc2)C1 (configuration not stated)	3.4	nt	-0.3	94.9*	-9.6	-13.1
C=COCCNC(=S)N1CCOCCOCCN(C(=S)NCCOC=C)CCOCCOCC1	-2.9	nt	-0.3	-3.6	-2.5	2.2
COCC(C)NCc1ccc(OC)c(Br)c1 (configuration not stated)	8.0	14.4	2.2	-1.6	3.0	-1.9
COc1cc(SC)ccc1C(=O)Nc1ccc(Br)cn1	59.7	10.7	-1.7	nt	nt	nt
Cc1nc2ccc3nc(NC(=O)c4ccc5c(c4)OCCO5)sc3c2s1	-50.6	2.2	1.2	-1.6	13.4	14.6
Cc1ccc(C2(C)NC(=O)N(CC(=O)Nc3c(C)n(C)n(-c4ccccc4)c3=O)C2=O)cc1 (configuration not stated)	-2.5	-5.8	-1.4	-7.7	-6.1	-5.3
Cc1cccc(NC(=S)NC(=O)CCc2ccccc2)c1	-22.4	-6.4	-0.2	-6.9	-0.4	-18.0
C=CC[C@]12C=C(OC)C(=O)C=C1O[C@@H](c1ccc3c(c1)OCO3)[C@H]2C	nt	2.5	nt	nt	nt	nt
Cc1ccc(NC(=O)CSc2nn(-c3ccc(Cl)cc3)c(=S)s2)cc1S(=O)(=O)N(C)C	46.5	0.0	-1.3	97.2*	-3.5	-3.2
SMILES	CHOP inh	Rad51 HR inh	Wee1 degr inh	L major viab	PKD1 kinase inh	Arbovirus inh
N=C1C(c2ccccc2)=C(O)CN1c1cccc(S(=O)(=O)N2CCOCC2)c1	3.0	0.7	1.5	nt	nt	nt
CN1C=CC(=C2C(=O)c3ccccc3C2=O)C=C1	16.8	5.3	3.8	-1.3	-2.8	-2.0
CN1CCN(c2ccccc2NC(=O)c2ccc(N3CCCC3)c([N+](=O)[O-])c2)CC1	7.8	2.7	1.2	65.3*	0.1	-21.7
CCC(=O)Nc1nc2ccccc2n1Cc1ccc(C)cc1	nt	-11.0	-1.0	98.7*	-8.5	-23.9
COc1ccc(N2C3=C(CC4=C2CC(C)(C)CC4=O)C(=O)CC(C)(C)C3)cc1	4.3	3.4	3.2	100.4*	-8.8	-41.5
CCOC(=O)C1=C(c2ccccc2)NC(SCC(=O)Nc2cccc(C)c2)=C(C#N)C1c1ccco1 (configuration not stated)	98.7*	nt	-2.8	21.6	-5.4	-32.7
CCOC(=O)c1nnn(CC(=O)Nc2cccc(Cl)c2C)c1C(=O)OCC	36.7	6.8	-1.0	6.6	5.2	14.5
O=C(CSc1nncn1-c1ccccc1)c1c[nH]c2ccccc12	-12.2	-4.3	2.1	7.6	-8.3	2.1
CSc1ccc(CN2C(=O)NC3(CCCCC3)C2=O)cc1	16.4	-5.3	-1.4	7.3	7.8	8.1
COc1ccc(C(=O)CN2Cc3ccccc3C2=N)cc1	-25.6	nt	-0.2	nt	nt	nt
CC1=CC(=O)C(C(C)C)=C/C1=N/OS(=O)(=O)c1ccccc1	105.9*	-8.5	-0.7	nt	nt	nt
Fc1ccccc1Cc1noc(CN2CCN(C/C=C/c3ccccc3)CC2)n1	-0.9	nt	2.5	84.7*	-0.5	-2.3
Cc1ccc(S(=O)(=O)Oc2cccc(/C=N/n3cnnc3)c2)cc1	35.3	5.7	-0.5	66.8*	-4.1	-10.3
O=C(CCc1ccccc1)Nc1cc(Cl)ccc1O	51.4	-0.2	2.0	78.5*	-0.8	3.3
COc1ccc(N2C(=S)NC3N2C(=S)NC3(C)c2ccccc2)cc1 (configuration not stated)	14.4	24.4	0.9	-4.3	-2.6	-27.1
O=C(Nc1cccc2oc(=O)ccc12)c1ccc([N+](=O)[O-])cc1[N+](=O)[O-]	-6.9	14.9	2.0	97.5*	4.6	-11.3
O=C(N1CCCC1)C(F)(F)Oc1ccc(F)cc1	6.3	6.3	-2.8	-2.5	2.0	1.1
Cc1ccc(/C=N/N2CCN(C3c4ccccc4-c4ccccc43)CC2)o1	12.9	nt	-3.0	nt	nt	nt
CCOCCCNCc1cccc(OCc2ccc(F)cc2)c1	8.9	6.3	1.4	99.0*	-16.8	-14.8
COc1ccc(C2CC3(CC(C)(C)NC(SC)=N3)Oc3cc(O)cc(C)c32)cc1 (configuration not stated)	6.0	6.6	-0.8	44.3	-7.1	-31.6
